SMILES strings stand for the structures. Bounds are passed on as bounds.

13 molecules from ChEMBL document CHEMBL4387744, “Discovery of conolidine derivative DS39201083 as a potent novel analgesic without mu opioid agonist activity” (Bioorg Med Chem Lett, 2019) can be followed below.

For data set [1], the species on record is Mus musculus. Nature of the data set: Analgesic activity in Slc:ddY mouse assessed as inhibition of acetic acid-induced writhings. It counts as functional. The essentials:
(§1)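 Acetic acid-induced writhing in Slc:ddY mice after oral dosing. Read-out is reduction (% inhibition) of writhing behaviour. ED50 calculated from the dose-response curve of analgesic activity at 10, 30 and 100 mpk.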
In general terms: An intraperitoneal irritant provokes the stretching counted in writhing tests.

The target in data set [2] is T1, Mu-type opioid receptor (Homo sapiens, UniProt P35372). Briefly: Agonist activity at human mu opioid receptor expressed in CHO cells by cAMP assay. Format: cell-based. The essentials:
(§2)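 Human MOR expressed in CHO cells; cAMP read-out. EC50 derived from the cAMP response.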
Background: Cyclic AMP is a second messenger, typically raised through Gs and lowered through Gi signalling.

The target of data set [3] is T1, Mu-type opioid receptor. Nature of the data set: Agonist activity at human mu opioid receptor expressed in CHO cells by cAMP assay relative to DAMGO. It counts as cell-based. The essentials:
as §2

The target of data set [4] is T1, Mu-type opioid receptor. Briefly: Displacement of [3H]-diprenorphine from MOR (unknown origin). Format: ADME. (In general: Loss of bound radioactivity is the signal in a displacement assay; it reports binding, not function.)
For data set [5], the system named is Mus musculus. Briefly: Analgesic activity in Slc:ddY mouse assessed as inhibition of acetic acid-induced writhings at 30 mg/kg, po relative to control. It counts as functional. The essentials:
as §1

Data set [6] in a line: Distribution coefficient between 1-octanol and phosphate buffer, logD of the compound in pH 7.4 buffer. It counts as physicochemical. As to conditions: 1-octanol/phosphate buffer. In short, it runs like this:
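Log D measured as partitioning between 1-octanol and phosphate-buffered saline at pH 7.4.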

In data set [7] the test system is Mus musculus. Briefly: Analgesic activity in Slc:ddY mouse assessed as reduction in sum of the time spent in paw licking or biting responses during phase 1 at 30 mg/kg, po dosed 30 mins before formalin injection by formalin test relative to control. It counts as functional. The essentials:
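Formalin test in Slc:ddY mice (n = 8). Compound given p.o. at 30 mg/kg; 30 min later 3.5% formalin (20 μL) injected into the hind paw pad. Read-out is the reduction in summed paw licking and biting time over the first 10 min after injection (initial phase).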

Data set [8] in a line: Half life in ddY mouse 10 mg/kg, po. Format: ADME, organism-based. The following applies: in vivo. The essentials: (§3)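 Plasma pharmacokinetics in ddY mice after a single oral dose of 10 mg/kg, given as a 0.5 w/v% methylcellulose suspension. Reported values are the average of three.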
Data set [9] in a line: Cmax in ddY mouse 10 mg/kg, po. The following applies: in vivo. The arrangement: dose 10 mg/kg, route oral. It counts as ADME, organism-based. In short, it runs like this:
as §3

Data set [10] in a line: AUC in ddY mouse 10 mg/kg, po. It counts as ADME, organism-based. The following applies: in vivo. The essentials: as §3
Data set [11] deals with Mus musculus. Briefly: Analgesic activity in Slc:ddY mouse assessed as inhibition of acetic acid-induced writhings at 3 mg/kg, po relative to control. Format: functional.
The test system of data set [12] is Mus musculus. Briefly: Analgesic activity in Slc:ddY mouse assessed as inhibition of acetic acid-induced writhings at 10 mg/kg, po relative to control. Format: functional. In short, it runs like this: as §1

T1 sequence (P35372 whole entry): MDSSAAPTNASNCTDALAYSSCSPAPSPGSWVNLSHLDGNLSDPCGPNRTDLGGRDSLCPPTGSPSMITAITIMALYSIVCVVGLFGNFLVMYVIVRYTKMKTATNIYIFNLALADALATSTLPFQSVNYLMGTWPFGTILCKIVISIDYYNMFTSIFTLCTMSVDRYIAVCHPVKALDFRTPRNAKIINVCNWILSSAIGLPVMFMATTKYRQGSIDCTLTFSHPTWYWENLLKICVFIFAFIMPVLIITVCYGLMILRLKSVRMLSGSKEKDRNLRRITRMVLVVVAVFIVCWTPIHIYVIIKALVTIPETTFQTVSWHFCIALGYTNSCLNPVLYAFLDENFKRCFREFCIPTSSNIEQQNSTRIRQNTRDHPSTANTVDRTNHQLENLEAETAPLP

For the molecule `C/C=C1/CN2CC[C@H]1C(=O)c1[nH]c3ccccc3c1C2.O=S(=O)(O)O`, in [1], the median effective dose (ED50) was 32 mg/kg. Further, in data set [2], the EC50 was over 100 µM. Moreover, the Emax in data set [3] stood at 13%. The 50% inhibitory concentration (IC50) in [4] was found to be 70 µM. For the same molecule, the inhibition in vivo at 30 mg/kg in data set [5] stood at 49%; in data set [7], 43%. The log distribution coefficient (logD) in data set [6] is 2.8.

As for `CCC12CCN(CC1)Cc1c([nH]c3ccccc13)C2=O.O=S(=O)(O)O`, in [8], the half-life was 1.28 h. The molecule also yielded a Cmax in [9] of 0.71 µM. For the same molecule, the AUC in data set [10] is 1020 nM·h. Besides, the inhibition in vivo at 30 mg/kg in data set [5] amounted to 48%. In data set [6], the pH-dependent lipophilicity (logD) is 3.

With `O=C1c2[nH]c3ccccc3c2CN2CCC1CC2`, the 50% effective dose (ED50) in [1] amounted to 11 mg/kg. This molecule gave a half-maximal effective concentration (EC50) in data set [2] of over 100 µM. Besides, the half-life in data set [8] was 1.17 h. The molecule also returned an Emax in [3] of 13%. The molecule also showed a Cmax in data set [9] of 1.16 µM. The molecule also registered an IC50 in data set [4] of over 100 µM. In data set [10], this molecule displayed an AUC of 2260 nM·h. Also, in data set [5], the inhibition in vivo at 30 mg/kg is 73%. In data set [6], this molecule registered a logD of 1.8.

Regarding `CC12CCN(CC1)Cc1c([nH]c3ccccc13)C2=O.O=S(=O)(O)O`, the median effective dose (ED50) in data set [1] stood at 7.8 mg/kg. Besides, in [2], the 50% effective concentration (EC50) was over 100 µM. In addition, in data set [8], the half-life is 2.33 h. The inhibition in vivo at 3 mg/kg in data set [11] turned out to be 23%. The Emax in [3] amounted to 12%. For the same molecule, in [9], the Cmax stood at 1.25 µM. Moreover, the inhibition in vivo at 10 mg/kg in data set [12] is 52%. In [4], this molecule returned a concentration for half-maximal inhibition (IC50) of 71 µM. For the same molecule, the area under the curve (AUC) in data set [10] amounted to 3210 nM·h. For the same molecule, the inhibition in vivo at 30 mg/kg was 90 to 94% in data set [5] and 92% in data set [7]. In addition, the logD in data set [6] was found to be 2.5.

Turning to `CCC1CN2CCC1C(=O)c1[nH]c3ccccc3c1C2` (mixture of isomers), in data set [5], the inhibition in vivo at 30 mg/kg turned out to be 50%.

In the case of `C/C=C1/CN2CCC1C(=O)c1[nH]c3c(OC)cccc3c1C2` (racemic), in data set [5], the inhibition in vivo at 30 mg/kg stood at 34%. Also, the logD in [6] turned out to be 3.3.

For `C/C=C1/CN2CCC1C(=O)c1[nH]c3ccccc3c1C2` (racemic), the inhibition in vivo at 30 mg/kg in data set [5] came to 49%.

For `C/C=C1/CN2CCC1C(=O)c1c(c3ccccc3n1C)C2` (racemic), the inhibition in vivo at 30 mg/kg in data set [5] turned out to be 30%. In addition, the logD in data set [6] was 3.5.

Consider `C/C=C1/CN2CCC1C(=O)c1[nH]c3cccc(OC)c3c1C2` (racemic), for which the inhibition in vivo at 30 mg/kg in [5] came out at 42%. The logD in data set [6] was determined as 3.4.

For the molecule `C/C=C1/CN2CCC1C(=O)c1[nH]c3ccc(OC)cc3c1C2` (racemic), the inhibition in vivo at 30 mg/kg in data set [5] was 3%. In data set [6], this molecule displayed a logD of 3.1.

As to `C/C=C1\CN2CCC1C(=O)c1[nH]c3ccccc3c1C2` (racemic), in [5], the inhibition in vivo at 30 mg/kg is 18%. The same molecule displayed a pH-dependent lipophilicity (logD) in data set [6] of 3.3.

Consider `C/C=C1/CN2CCC1C(=O)c1[nH]c3cc(OC)ccc3c1C2` (racemic), for which the inhibition in vivo at 30 mg/kg in data set [5] came out at 31%. This molecule showed a logD in data set [6] of 3.1.

Turning to `CC/C=C1/CN2CCC1C(=O)c1[nH]c3ccccc3c1C2` (racemic), the inhibition in vivo at 30 mg/kg in data set [5] came out at 0%.

In general, ED50 refers to the dose that gives a 50% effect, or the effect in half of the subjects. The EC50 is the concentration giving half of the maximal effect. A high value points to a less potent agent. One may read the Emax as the greatest response seen or fitted, relative to the assay's reference. Usually IC50 stands for the concentration that inhibits the measured activity by half. Low values mean greater potency, high ones weaker potency. As usually defined, the inhibition in vivo is the change of the read-out against control, counted positive when it falls. Broadly, the logD is the decadic logarithm of the distribution of all forms, ionised or not, between an organic phase and buffer at a given pH. High values mean a more lipophilic compound, low ones a more hydrophilic compound. Broadly, the half-life is how long it takes for the measured level to halve. Read a low half-life as rapid decline. A word on the Cmax: it is the peak of the concentration-time curve. For orientation: AUC means concentration integrated over time.
